HIF act: HIF pathway transcriptional activation | U2OS HRE-luciferase reporter, luminescence; normalized: DMSO 0%, desferrioxamine 100% | activation, % at 7.5 µM (by protocol) | actives 0.32% (n = 300,000) | AID 1910;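 active = mean activation of at least 10% of the iron chelator positive control signal, with at least half of replicates also reaching 10%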
ABHD5 PLIN5 PPI: inhibitors of human ABHD5-perilipin-5 interaction | inhibition, % at 4 µM | actives 0.78% (n = 360,000) | Q00G26+Q8WTS1 | AID 602281 | Split G. princeps luciferase complementation, luminescence, 4 h;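 active = inhibition above the mean inhibition across every tested compound plus 3 SD, cut at about 22% in these data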;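 also: 0% = DMSO only wells and the 100% control is not disclosed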
Target sequence (Q00G26 whole entry, looked up): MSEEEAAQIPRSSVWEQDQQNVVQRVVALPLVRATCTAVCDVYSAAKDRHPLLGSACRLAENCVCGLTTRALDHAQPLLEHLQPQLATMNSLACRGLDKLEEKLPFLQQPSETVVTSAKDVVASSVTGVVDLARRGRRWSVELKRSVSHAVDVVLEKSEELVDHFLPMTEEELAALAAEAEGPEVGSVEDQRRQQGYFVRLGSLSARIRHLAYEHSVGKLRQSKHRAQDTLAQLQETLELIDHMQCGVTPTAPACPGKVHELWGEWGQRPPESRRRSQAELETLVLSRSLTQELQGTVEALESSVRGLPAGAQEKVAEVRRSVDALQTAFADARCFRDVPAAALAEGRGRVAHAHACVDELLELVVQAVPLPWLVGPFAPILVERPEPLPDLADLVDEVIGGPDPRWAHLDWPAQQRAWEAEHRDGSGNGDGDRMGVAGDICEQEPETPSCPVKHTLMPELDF
Target sequence (Q8WTS1 whole entry, looked up): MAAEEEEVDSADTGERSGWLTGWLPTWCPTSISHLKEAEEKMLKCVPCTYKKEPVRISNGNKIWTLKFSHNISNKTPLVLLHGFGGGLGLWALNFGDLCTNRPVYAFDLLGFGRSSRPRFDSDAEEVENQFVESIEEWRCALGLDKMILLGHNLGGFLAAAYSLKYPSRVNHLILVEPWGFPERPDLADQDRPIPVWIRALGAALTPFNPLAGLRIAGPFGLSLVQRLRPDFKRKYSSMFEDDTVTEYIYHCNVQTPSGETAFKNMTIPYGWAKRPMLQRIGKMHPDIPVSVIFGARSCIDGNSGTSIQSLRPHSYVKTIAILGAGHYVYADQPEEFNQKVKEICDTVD
H9c2 TAG inh: reduces triacylglycerol accumulation in H9c2 cells; actives 0.66% (n = 230,000); AID 651582; Nile Red lipid (TAG) fluorescence; cells loaded with 200 µM oleic acid; inhibition, % at 12.5 µM;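 active = pattern-corrected inhibition of lipid staining of at least 50% with the nuclear-stain viability signal not falling by more than 50%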;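 also: 0% = DMSO wells and 100% = triacsin C control wells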
FXN GAA850 act: activators of GAA850 frataxin (FXN) promoter; actives 0.56% (n = 360,000); HEK293 lucGAA850 FXN promoter luciferase reporter, 24 h; percent of 10 µM SAHA response; activation, % at 6 µM;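 active = activation above the average of all compounds screened plus 3 SD, cutoff fixed separately per campaign, cut at about 7.5% in these data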;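 also: 0% = DMSO wells and 100% = 10 µM SAHA wells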
Hsp70 activator: transcriptional activators of Hsp70; HeLa Hsp70 promoter luciferase reporter, luminescence; scaled: vehicle 0, proteasome-inhibitor control 100%; activation, % at 10 µM; actives 0.04% (n = 200,000); AID 1203;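 active = activation above the mean across all tested compounds plus 3 SD, cutoff set per campaign, cut at about 5.5% in these data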;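 also: 100% = MG132 at 30 µM as the positive control and 0% = DMSO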
Rad51 HR inh: Rad51 (human) homologous recombination inhibition; actives 0.085% (n = 200,000); inhibition, % at 10 µM; hRad51 DNA strand exchange, fluorescence dequenching;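 active = inhibition above 40% at the single screening dose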;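 also: 0% = DMSO control wells and 100% = blanks with heterologous ssDNA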
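material = hRad51 filaments on single-stranded DNA | reagent = Donor/quencher-labelled 47-bp dsDNA substrate | compound = 10 µM final, single point | schedule = strand-exchange reaction 15 min at room temperature | measured by = fluorescein emission 520 nm, excitation 485 nm | read-out basis = % inhibition versus plate control and blank means | benchmarks = plate controls and plate blanks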
H9c2 TAG conf: triacylglycerol accumulation inhibition, confirmation; shares compounds with H9c2 TAG inh; H9c2 lipid accumulation, Nile Red fluorescence; cells loaded with 200 µM oleic acid; inhibition, % at 12.5 µM; actives 71% (n = 990); AID 651629;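 active = mean inhibition across replicates of 40% or more; inactive = mean inhibition below 40%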;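 also: plate controls were DMSO only wells for no effect and Triacsin C treated wells for full effect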
The depositor's hits bear a star; . = not tested or not shown. Shown are actives, neighbours in structure and some others; about 1.9% of the full set was active somewhere.

SMILES | HIF act | ABHD5 PLIN5 PPI | H9c2 TAG inh | FXN GAA850 act | Hsp70 activator | Rad51 HR inh | H9c2 TAG conf
O=C(CSc1nc(-c2ccco2)cc(C(F)(F)F)n1)Nc1ccc2c(c1)CCC2 | 0 | 18 | 52* | -2 | 0 | . | 25
O=C(/C=C/c1cccc(Cl)c1)Nc1ncccn1 | 2 | -1 | . | 1 | 0 | 0 | .
COc1ccc(Cl)cc1S(=O)(=O)N1CCCC(C(=O)NCc2ccccc2)C1 (stereo unspecified) | 0 | -2 | -12 | -2 | . | . | .
O=C(CSc1cccc2cccnc12)Nc1ccccc1F | 1 | -1 | 73* | 3 | . | . | -1
Cc1ccc(-n2ncc(-c3nnc(SCC(=O)NC4CCCC4)o3)c2N)cc1C | 2 | 5 | 55* | -1 | 0 | . | 37
CN(C)CCCNC(=S)Nc1ccc(Br)cc1 | 0 | 1 | 17 | 1 | . | 11 | .
N#CC(c1ccccc1)C(CC(=O)c1ccccc1)c1ccccc1 (stereo unspecified) | . | 0 | -7 | -1 | . | . | .
COc1ccc(-c2cnnc(N/N=C/c3ccc(-c4ccc([N+](=O)[O-])cc4)o3)n2)cc1 | . | 1 | 63* | -5 | 0 | -13 | 61*
COc1ccc(NS(=O)(=O)c2cccc(C(=O)N(C)Cc3ccc(SC)cc3)c2)cc1 | 0 | 2 | 0 | 1 | . | . | .
O=C(Nc1ccc(Nc2ccccc2)cc1)c1ccccc1F | 3 | 0 | -14 | 2 | . | . | .
Cc1ccc(NC(=O)c2cc3ccccc3o2)cc1S(=O)(=O)N(C)C | . | -8 | 70* | 6 | 0 | -4 | 26
Cc1nn(-c2ccccc2)c(Cl)c1/C=N/NC(=O)OC(C)(C)C | 2 | -8 | . | -3 | 0 | 5 | .
COc1ccc(NC(=O)C(c2cc3c(cc2[N+](=O)[O-])OCO3)N(C)c2ccccc2)cc1 (stereo unspecified) | 1 | -1 | . | 1 | 0 | 1 | .
COc1ccc(/C=N/NC(=O)CNC(=O)COc2ccccc2)cc1 | 0 | 0 | . | 2 | 0 | -3 | .
CCOC(=O)c1cc(-c2ccccc2)sc1NC(=S)Nc1cccc(C)n1 | 0 | -11 | 69* | 1 | 0 | -5 | 56*
O=C(c1ccc2nccnc2c1)N1CCCC(Nc2ccc(F)c(F)c2)C1 (stereo unspecified) | 0 | -3 | -5 | 1 | . | . | .
CC(C)N(C(=O)[C@H]1C[C@H](CC(=O)NCc2cccc(C(F)(F)F)c2)C(=O)N2CCc3c([nH]c4ccc(Cl)cc34)[C@]12C)C(C)C | . | 4 | 57* | 1 | . | . | 82*
CC(=O)c1cc2c(cc1NC(=O)CCc1c(C)nc3ncnn3c1C)OCO2 | . | -3 | 19 | 1 | . | . | .
Cc1nn(-c2ccccc2)c(C)c1NC(=O)COC(=O)CC(C)c1ccccc1 (stereo unspecified) | 1 | -1 | 0 | 0 | . | . | .
Cc1cc(NC(=O)CC2CCCC2)n(-c2nc3ccccc3[nH]2)n1 | 0 | -7 | 59* | 3 | 0 | 10 | 54*
CN(C)CCCn1c(=O)n(C2CCCCC2)c(=O)c2c3c(sc21)CCCCC3 | 0 | 12 | 59* | 3 | . | . | 72*
O=C1OCCN1C(=O)[C@H]1[C@H](c2ccc(Cl)cc2)C(c2ccc(F)cc2)=NN1c1ccc(Br)cc1 | . | 1 | 105* | 0 | . | . | 10
CC(=O)N(C(C)=O)c1ncnc2c1c(-c1ccc(Cl)cc1)nn2C(C)(C)C | 0 | -5 | 12 | 3 | 0 | 5 | .
COc1ccc(C2NCCc3c2[nH]c2ccccc32)cc1CSc1nc2ccccc2s1 (stereo unspecified) | 0 | 17 | 57* | -6 | 0 | -5 | 51*
O=C1C(Cl)=C(NCc2ccco2)C(=O)c2ccccc21 | . | -45 | 65* | -1 | . | . | 46*
SMILES | HIF act | ABHD5 PLIN5 PPI | H9c2 TAG inh | FXN GAA850 act | Hsp70 activator | Rad51 HR inh | H9c2 TAG conf
Cc1cccc2sc(NC(=O)C3CCCN(S(=O)(=O)c4cccc5nonc45)C3)nc12 (stereo unspecified) | 0 | 6 | 54* | 0 | 0 | 0 | 74*
Cc1ccc(NC(=O)Cn2ncc(Cl)c(Cl)c2=O)cc1S(=O)(=O)N1CCCCC1 | . | 6 | 8 | 2 | . | . | .
CCOc1ccc(NC(=O)Cn2nnc(-c3ccccc3NC(=O)C3CC3)n2)cc1 | 1 | -2 | 72* | -1 | 0 | 0 | 40
CC1CCCC(C)N1S(=O)(=O)c1ccc(Cl)cc1 (stereo unspecified) | 0 | -13 | -12 | 0 | . | . | .
O=C(CSc1nc2ccc(Nc3nc(N4CCOCC4)nc(N4CCOCC4)n3)cc2s1)Nc1ccccc1Cl | 0 | 7 | 62* | 1 | . | . | 67*
Cc1ccc2nc3n(c(=O)c2c1)-c1cc2ccccc2cc1C(=O)NC3Cc1ccc(O)cc1 (stereo unspecified) | . | -7 | 64* | -9 | . | . | 57*
O=C(Nc1ccc2oc(-c3cccnc3)nc2c1)c1cc2ccccc2o1 | 0 | -1 | 52* | 2 | 0 | -6 | 25
Cc1ccc(OCC(=O)NC2CCCC(C)C2C)c([N+](=O)[O-])n1 (stereo unspecified) | . | -2 | 4 | 4 | . | . | .
Nc1nc2ccccc2n1S(=O)(=O)c1ccccc1 | . | -6 | -17 | 2 | . | . | .
COc1ccc2[nH]c3c(c2c1)CCN1C(=O)C(CC(=O)NCC24CC5CC(CC(C5)C2)C4)C[C@H](C(=O)N(C(C)C)C(C)C)[C@@]31C (stereo partly specified) | . | -5 | 51* | 1 | . | . | 59*
CN(CC(=O)N(C)CC(=O)Nc1c(Cl)cccc1Cl)Cc1ccccc1F | . | -2 | 3 | 1 | . | . | .
O=C(c1ccoc1)N1CCN(c2cc(-c3cccc(F)c3)nc3cc(-c4cccc(Cl)c4)nn23)CC1 | . | 1 | 57* | 0 | . | . | 49*
COc1ccc2[nH]c3c(c2c1)CCN1C(=O)C(CC(=O)NCC24CC5CC(CC(C5)C2)C4)C[C@H](C(=O)N2CCOCC2)[C@@]31C (stereo partly specified) | . | 1 | 18 | -3 | . | . | .
CC(C)C[C@@H](CN1CCCC1CN1C(=S)NC[C@@H]1Cc1ccc(O)cc1)N1C[C@H](Cc2ccccc2)N(CC2CCCCC2)C1=S (stereo partly specified) | . | 1 | 53* | 2 | . | . | 73*
Cc1ccc(C)c(NC(=O)CCN2CCC(C)CC2)c1 | 0 | -3 | -10 | -1 | . | . | .
Cc1ccc(Cn2c(C(C)Nc3nc(-c4ccc(Cl)c([N+](=O)[O-])c4)cs3)nc3cc(C(F)(F)F)ccc32)cc1 (stereo unspecified) | 0 | -2 | 70* | 0 | . | 1 | 71*
O=[N+]([O-])c1cccc(S(=O)(=O)N2CN(c3ccc(Br)cc3)c3nc4ccccc4nc32)c1 | . | -11 | 62* | 1 | . | . | 49*

Screening results deposited in PubChem by several laboratories.
